Reference: ChEMBL document CHEMBL3739264, “Synthesis and bio-evaluation of novel quinolino-stilbene derivatives as potential anticancer agents” (Bioorg Med Chem, 2015)
pIC50: −log10 of the molar value. Active and inactive are the calls of the source. No cut-off for these calls is given here.

Key:
[1] = test system: MDA-MB-231; experiment: Antiproliferative activity against human MDA-MB-231 cells after 72 hrs by SRB assay; format: functional, cell-based; details: MDA-MB-231, 72 h
How it was run: (§1)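 Cells seeded at 4,000-5,000/well for 16 h, then exposed 72 h to serial dilutions of compound in DMSO; sham DMSO as 100% and TCA-treated wells as 0%. Fixed in 10% TCA at 4°C for 1 h, stained with 0.4% SRB for 30 min, dye solubilised in 10 mmol Tris pH 10.5, read at 540 nm. IC50 from sigmoidal dose-response curves; two biological replicates, four technical each.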

[2] = test system: HeLa; experiment: Cell cycle arrest in human HeLa cells assessed as accumulation at G0-G1 phase at 6 uM after 24 hrs by flow cytometry analysis relative to control; format: functional
How it was run: (§2)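 About 1 × 10^6 cells per plate seeded overnight, then treated with compound and harvested at set times. Cells fixed in 75% ethanol at -20°C for 12-24 h and stained 1 h with 100 µg/ml PI, 100 µg/ml RNase A and 0.3% NP-40 in PBS. DNA content measured by flow cytometry; phase fractions compared with sham-treated cells.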

[3] = test system: HeLa; experiment: Induction of apoptosis in human HeLa cells assessed as popcorn like morphology at 6 uM after 48 hrs by time lapse microscopy analysis; format: functional, cell-based
How it was run: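 Treated HeLa cells were followed by time-lapse microscopy, with images taken at set time points.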

[4] = test system: HeLa; experiment: Increase of cyclin-B level in human HeLa cells at 6 uM after 48 hrs by Western blot analysis; format: functional, cell-based
How it was run: (§3)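 HeLa cells were sham-treated or given 6 µM and collected at set times. Lysed on ice in Tris pH 7.4/NaCl/EDTA/1% Triton X-100 with PMSF and protease inhibitors. 30-40 µg protein run on 8 or 10% gels, blotted to PVDF, probed overnight at 4°C and detected by ECL. Band levels normalized to GAPDH.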

[5] = test system: MDA-MB-231; experiment: Cell cycle arrest in human MDA-MB-231 cells assessed as accumulation at G0-G1 phase at 6 uM after 48 hrs by flow cytometry analysis relative to control; format: functional; how it was run: as §2
[6] = Cell cycle arrest in human MCF10A cells assessed as accumulation at G0-G1 phase at 6 uM after 72 hrs by flow cytometry analysis relative to control; format: functional, cell-based; details: MCF-10A; how it was run: as §2
[7] = test system: HeLa; experiment: Antiproliferative activity against human HeLa cells after 72 hrs by SRB assay; format: functional, cell-based; how it was run: as §1
[8] = test system: HeLa; experiment: Increase of histone 3 phosphorylation at Ser10 level in human HeLa cells at 6 uM after 48 hrs by Western blot analysis; format: functional, cell-based; how it was run: as §3
[9] = Antiproliferative activity against human MCF10A cells after 72 hrs by SRB assay; format: cell-based; details: MCF-10A; how it was run: as §1
[10] = test system: MDA-MB-231; experiment: Cell cycle arrest in human MDA-MB-231 cells assessed as accumulation at sub-G1 phase at 6 uM after 72 hrs by flow cytometry analysis relative to control; format: functional
How it was run: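 Cells seeded overnight at about 1 × 10^6 per plate, treated next morning, and harvested at set times. Fixed in 75% ethanol at -20°C for 12-24 h, then stained 1 h in PBS with 0.3% NP-40, 100 µg/ml RNase A and 100 µg/ml propidium iodide. Phase distribution read from DNA content by flow cytometry against sham-treated cells.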

[11] = Cell cycle arrest in human MCF10A cells assessed as accumulation at G0-G1 phase at 6 uM after 12 hrs by flow cytometry analysis relative to control; format: functional, cell-based; details: MCF-10A; how it was run: as §2
[12] = Cell cycle arrest in human MCF10A cells assessed as accumulation at sub-G1 phase at 6 uM after 48 hrs by flow cytometry analysis relative to control; format: functional, cell-based; details: MCF-10A; how it was run: as §2
[13] = test system: MDA-MB-231; experiment: Cell cycle arrest in human MDA-MB-231 cells assessed as accumulation at G2/M phase at 6 uM after 48 hrs by flow cytometry analysis relative to control; format: functional; how it was run: as §2
[14] = test system: HeLa; experiment: Cell cycle arrest in human HeLa cells assessed as accumulation at G2/M phase at 6 uM after 24 hrs by flow cytometry analysis relative to control; format: functional; how it was run: as §2
[15] = test system: HeLa; experiment: Decrease of Wee-1 level in human HeLa cells at 6 uM after 48 hrs by Western blot analysis
[16] = test system: MDA-MB-231; experiment: Cell cycle arrest in human MDA-MB-231 cells assessed as accumulation at G0-G1 phase at 6 uM after 24 hrs by flow cytometry analysis relative to control; format: functional; how it was run: as §2
[17] = test system: HeLa; experiment: Cell cycle arrest in human HeLa cells assessed as accumulation at sub-G1 phase at 6 uM after 72 hrs by flow cytometry analysis relative to control; format: functional; how it was run: as §2
[18] = test system: MDA-MB-231; experiment: Cell cycle arrest in human MDA-MB-231 cells assessed as accumulation at G2/M phase at 6 uM after 12 hrs by flow cytometry analysis relative to control; format: functional; how it was run: as §2
[19] = Cell cycle arrest in human MCF10A cells assessed as accumulation at sub-G1 phase at 6 uM after 12 hrs by flow cytometry analysis relative to control; format: functional, cell-based; details: MCF-10A; how it was run: as §2
[20] = test system: HeLa; experiment: Cell cycle arrest in human HeLa cells assessed as accumulation at G2/M phase at 6 uM after 12 hrs by flow cytometry analysis relative to control; format: functional; how it was run: as §2
[21] = test system: MDA-MB-231; experiment: Cell cycle arrest in human MDA-MB-231 cells assessed as accumulation at S phase at 6 uM after 48 hrs by flow cytometry analysis relative to control; format: functional; how it was run: as §2
[22] = test system: HeLa; experiment: Induction of mitosis arrest in human HeLa cells assessed as disoriented tubulin structure at 6 uM after 12 hrs using DAPI staining by immunofluorescence microscopic analysis; format: functional, cell-based
How it was run: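 HeLa cells on coverslips treated 12 h, fixed in ice-cold methanol at -20°C. Stained with anti-α-tubulin and anti-lamin A (primary 1:200 overnight at 4°C, fluorescent secondary 1 h) and DAPI for DNA. Mitotic morphology scored by fluorescence microscopy.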

[23] = Cell cycle arrest in human MCF10A cells assessed as accumulation at S phase at 6 uM after 72 hrs by flow cytometry analysis relative to control; format: functional, cell-based; details: MCF-10A; how it was run: as §2
[24] = test system: MDA-MB-231; experiment: Cell cycle arrest in human MDA-MB-231 cells assessed as accumulation at G0-G1 phase at 6 uM after 72 hrs by flow cytometry analysis relative to control; format: functional; how it was run: as §2
[25] = test system: HeLa; experiment: Induction of DNA damage in human HeLa cells at 6 uM after 48 hrs by immunostaining; format: functional, cell-based
How it was run: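 γH2A.X (phospho-Ser139) immunostaining, with HeLa at 6 µM for 24 or 48 h and MDA-MB468 at 1 µM. Cells on coverslips fixed and permeabilized in ice-cold methanol at -20°C. Blocked in 1% FBS, primary antibody 1:200 overnight at 4°C, then fluorophore-conjugated secondary 1 h. DNA counterstained with DRAQ5.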

[26] = test system: HeLa; experiment: Cell cycle arrest in human HeLa cells assessed as accumulation at sub-G1 phase at 6 uM after 12 hrs by flow cytometry analysis relative to control; format: functional; how it was run: as §2
[27] = test system: HeLa; experiment: Cell cycle arrest in human HeLa cells assessed as accumulation at sub-G1 phase at 6 uM after 24 hrs by flow cytometry analysis relative to control; format: functional; how it was run: as §2
[28] = test system: HeLa; experiment: Cell cycle arrest in human HeLa cells assessed as accumulation at S phase at 6 uM after 12 hrs by flow cytometry analysis relative to control; format: functional; how it was run: as §2
[29] = Cell cycle arrest in human MCF10A cells assessed as accumulation at G2/M phase at 6 uM after 72 hrs by flow cytometry analysis relative to control; format: functional, cell-based; details: MCF-10A; how it was run: as §2
[30] = Cell cycle arrest in human MCF10A cells assessed as accumulation at sub-G1 phase at 6 uM after 72 hrs by flow cytometry analysis relative to control; format: functional, cell-based; details: MCF-10A; how it was run: as §2

With `FC(F)(F)c1cccc(/C=C\c2cc3ccccc3nc2Cl)c1` the pIC50 [1] was 5.43, the Activity [2] was 16.2% and the Activity [3] was “Active”. The Activity [4] was “Active”, the Activity [5] was 36.3% and the Activity [6] was 70.6%. The pIC50 [7] was 5.55, the Activity [8] was “Active” and the pIC50 [9] was 5.22. It also gave an Activity [10] of 31.3%, an Activity [11] of 31.3% and an Activity [12] of 12.9%. The Activity [13] was 18.6%, the Activity [14] was 56.9% and the Activity [15] was “Active”. It also gave an Activity [16] of 34%, an Activity [17] of 46% and an Activity [18] of 47.4%. It also gave an Activity [19] of 3.4%, an Activity [20] of 78.9% and an Activity [21] of 15.4%. The Activity [22] was “Active”, the Activity [23] was 12.1% and the Activity [24] was 34.6%. For the same compound, the Activity [25] was “inactive”, the Activity [26] was 3.6% and the Activity [27] was 17.8%. The Activity [28] was 8.9%, the Activity [29] was 4.9% and the Activity [30] was 12.1%.
